14 molecules from ChEMBL document CHEMBL1153859, “Analogs of JHU75528, a PET ligand for imaging of cerebral cannabinoid receptors (CB1): development of ligands with optimized lipophilicity and binding affinity” (Eur J Med Chem, 2009) can be followed below.

Data set [1] in a line: Octanol-phosphate buffer partition coefficient, log D at pH 7.4 by shake-flask method. In kind it is physicochemical. The gist of the method: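 Octanol/phosphate buffer (pH 7.4) partition by conventional shake-flask; logD7.4 reported as mean ± S.D. of independent assays.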
Data set [2] has as its target T1, Cannabinoid receptor 1 (Homo sapiens, UniProt P21554). Briefly: biochemical. In kind it is cell-based, HEK293.
Data set [3] has as its system Mus musculus. In words: Binding affinity to CB1 receptor in CD1 mouse brainstem at 200 uCi, iv after 60 mins in presence of rimonabant. In kind it is functional, organism-based. The settings on record: tested as the 11C-labelled form. The gist of the method: (§1)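 Controls got vehicle. 15 min later [11C] tracer (~7.4 MBq, ~200 μCi; ~300 GBq/μmol) was given i.v.; n=3 per group. Brains were harvested at 60 min and regions dissected on ice, then γ-counted against injectate standards as %ID/g tissue. Single-factor ANOVA, p ≤ 0.05.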

Data set [4] has as its system Mus musculus. In words: Binding affinity to CB1 receptor in CD1 mouse hippocampus at 200 uCi, iv after 60 mins in presence of rimonabant. In kind it is functional, organism-based. The settings on record: tested as the 11C-labelled form. The gist of the method:
as §1

The target in data set [5] is Cannabinoid receptor 1 (Mus musculus) (UniProt P47746). Briefly: Antagonist activity at CB1 receptor in C57/BL6 mouse striatum assessed as blockade of WIN-55212-2 induced inhibition of glutamate release at 3 uM by electrophysiology. In kind it is functional, tissue-based.
The test system of data set [6] is Cannabinoid receptor 1 (Macaca mulatta). In words: Binding affinity to Rhesus monkey CB1 receptor assessed as binding potential. The settings on record: tested as the 11C-labelled form.
The target of data set [7] is T1, Cannabinoid receptor 1. In words: Binding affinity to human CB1 receptor assessed as binding potential.

Molecules are shown by their SMILES. Activity calls are given as the source filed them. The rule behind the calls is not given here.

Broadly, the logD is the decadic logarithm of the distribution of all forms, ionised or not, between an organic phase and buffer at a given pH. Broadly, the Ki is the dissociation constant of the complex between target and ligand, obtained from inhibition or displacement.

T1 sequence (P21554 whole entry): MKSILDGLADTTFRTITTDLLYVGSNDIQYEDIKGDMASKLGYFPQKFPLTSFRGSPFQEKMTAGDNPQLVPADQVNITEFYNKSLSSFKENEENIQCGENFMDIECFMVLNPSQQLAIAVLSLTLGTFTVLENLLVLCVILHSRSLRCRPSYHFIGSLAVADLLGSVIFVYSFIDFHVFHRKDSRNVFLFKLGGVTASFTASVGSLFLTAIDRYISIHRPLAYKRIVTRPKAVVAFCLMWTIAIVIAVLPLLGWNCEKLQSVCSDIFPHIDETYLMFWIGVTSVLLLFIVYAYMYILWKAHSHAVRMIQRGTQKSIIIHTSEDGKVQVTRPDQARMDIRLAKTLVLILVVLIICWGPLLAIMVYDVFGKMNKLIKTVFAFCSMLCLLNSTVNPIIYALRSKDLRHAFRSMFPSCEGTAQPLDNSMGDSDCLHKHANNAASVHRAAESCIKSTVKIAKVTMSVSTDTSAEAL
Cannabinoid receptor 1 (Mus musculus), sequence (P47746 whole entry): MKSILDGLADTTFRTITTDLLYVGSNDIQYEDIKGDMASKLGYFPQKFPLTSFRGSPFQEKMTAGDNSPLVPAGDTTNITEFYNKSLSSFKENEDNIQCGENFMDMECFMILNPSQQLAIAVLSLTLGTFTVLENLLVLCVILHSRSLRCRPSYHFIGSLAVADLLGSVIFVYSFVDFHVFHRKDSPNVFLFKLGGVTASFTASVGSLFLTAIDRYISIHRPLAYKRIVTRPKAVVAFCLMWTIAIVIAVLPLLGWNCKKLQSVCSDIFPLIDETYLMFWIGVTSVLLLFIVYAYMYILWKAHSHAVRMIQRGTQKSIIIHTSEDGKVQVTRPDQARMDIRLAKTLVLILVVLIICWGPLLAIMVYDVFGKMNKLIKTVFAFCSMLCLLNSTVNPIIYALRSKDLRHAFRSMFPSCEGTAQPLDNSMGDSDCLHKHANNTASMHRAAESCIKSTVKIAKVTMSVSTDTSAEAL

Regarding `COc1ccc(-c2c(C#N)c(C(=O)NN3CCCCC3)nn2-c2ccc(F)cc2Cl)cc1`, in data set [1], the logD amounted to 2.8. For the same molecule, at Cannabinoid receptor 1 [2], the affinity corresponds to a Ki of 13 nM.
The like results for `COc1ccc(-c2c(C(N)=O)c(C(=O)NN3CCCCC3)nn2-c2ccccc2Br)cc1` were, in that order, 2.5 and more than 10000 nM.
Turning to `COc1ccc(-c2c(C#N)c(C(=O)NN3CCCC3)nn2-c2ccc(Cl)cc2Cl)cc1`, in the data set on Mus musculus [3], the outcome was Active. Besides, the outcome in the data set with Mus musculus [4] was inactive. The molecule also displayed a Ki on Cannabinoid receptor 1 [2] of 2 nM.
`N#Cc1c(C(=O)NN2CCOCC2)nn(-c2ccc(Cl)cc2Cl)c1-c1ccc(I)cc1` had a logD in data set [1] of 3.2. At Cannabinoid receptor 1 [2], the Ki worked out at 131 nM.
The like results for `N#Cc1c(C(=O)NN2CCCCC2)nn(-c2ccc(Cl)cc2Cl)c1-c1ccc(Br)cc1` were, in that order, 3.7 and 14 nM.
The like results for `N#Cc1c(C(=O)NN2CCCCC2)nn(-c2ccc(Cl)cc2Cl)c1-c1ccc(Cl)cc1` were, in that order, 3.5 and 24 nM.
The like results for `COc1ccc(-c2c(C#N)c(C(=O)NN3CCCCC3)nn2-c2ccccc2Br)cc1` were, in that order, 3.4 and 4.7 nM.
`N#Cc1c(C(=O)NN2CCOCC2)nn(-c2ccc(Cl)cc2Cl)c1-c1ccc(Br)cc1` came in with a logD in data set [1] of 3.1. This molecule also showed a Ki at Cannabinoid receptor 1 [2] of more than 1000 nM.
The like results for `COc1ccc(-c2c(C#N)c(C(=O)NN3CCCCC3)nn2-c2ccc(F)cc2Br)cc1` were, in that order, 2.9 and 32 nM.
With `CCCCCCC(C)(C)c1cc(O)c2c(c1)OC(C)(C)[C@@H]1CC=C(CO)C[C@@H]21`, the Ki at Cannabinoid receptor 1 [2] is 1.5 nM.
In the case of `COc1ccc(-c2c(C#N)c(C(=O)NN3CCCCC3)nn2-c2ccc(Cl)cc2Cl)cc1` [JHU-75528], in data set [5], the outcome was Active. The Activity in data set [6] was found to be 0.6. Moreover, the affinity at Cannabinoid receptor 1 [2] corresponds to a Ki of 11 nM.
The molecule `N#Cc1c(C(=O)NN2CCCCC2)nn(-c2ccc(Cl)cc2Cl)c1-c1ccc(OCF)cc1` gave a logD in data set [1] of 2.9. The inhibition constant (Ki) at Cannabinoid receptor 1 [2] came out at 10.3 nM.
Consider `Cc1c(C(=O)NN2CCOCC2)nn(-c2ccc(Cl)cc2Cl)c1-c1ccc(I)cc1`, for which the Activity is 0.21 on Cannabinoid receptor 1 [7] (tested as the 123I-labelled form) and 0.37 at Cannabinoid receptor 1 [7] (tested as the 124I-labelled form).
Turning to `N#Cc1c(C(=O)NN2CCCCC2)nn(-c2ccc(Cl)cc2Cl)c1-c1ccc(I)cc1`, in data set [1], the logD turned out to be 3.9. This molecule yielded a Ki at Cannabinoid receptor 1 [2] of 33 nM.
